# Data published in ChEMBL document CHEMBL5360562 (Eur J Med Chem, 2023).
# Legend:
# Acinetobacter baumannii [1] = experiment: Potentiation of Clarithromycin antibacterial activity against Acinetobacter baumannii AB5075 assessed as fold reduction in clarithromycin MIC at 15 uM incubated for 16 hrs by broth microdilution method; format: functional
# Acinetobacter baumannii [2] = experiment: Potentiation of Clarithromycin antibacterial activity against Acinetobacter baumannii AB5075 assessed as clarithromycin MIC at 7.5 uM incubated for 16 hrs by broth microdilution method; format: functional
# [3] = Metabolic stability in human liver microsomes assessed as parent compound remaining in presence of NADPH measured at 1 hr by UV-UPLC analysis; format: ADME, Microsome
# Acinetobacter baumannii [4] = experiment: Potentiation of Clarithromycin antibacterial activity against Acinetobacter baumannii AB5075 assessed as fold reduction in clarithromycin MIC at 5 uM incubated for 16 hrs by broth microdilution method; format: functional
# Outline: (§1)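 Checkerboard-style potentiation by broth microdilution. 6 h day cultures in CAMHB diluted to 5×10^5 CFU/mL. Adjuvant added from 10 mM DMSO stock at fixed concentration throughout. […] Controls: antibiotic alone, adjuvant alone, media only. Incubated stationary at 37 °C for 16 h. MIC is lowest concentration with no visible growth; fold reduction taken against the antibiotic-alone lane.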
# Acinetobacter baumannii [5] = experiment: Potentiation of Clarithromycin antibacterial activity against Acinetobacter baumannii AB5075 assessed as clarithromycin MIC at 15 uM incubated for 16 hrs by broth microdilution method; format: functional
# Acinetobacter baumannii [6] = experiment: Potentiation of Clarithromycin antibacterial activity against Acinetobacter baumannii AB5075 assessed as clarithromycin MIC at 5 uM incubated for 16 hrs by broth microdilution method; format: functional
# [7] = Therapeutic index, ratio of IC50 for antiproliferative against human HepG2 cells assessed as reduction in cell viability to MIC for potentiation of Clarithromycin antibacterial activity against Acinetobacter baumannii […] assessed as clarithromycin MIC; format: toxicity, cell-based; details: read-out: TI
# [8] = Stability of compound in human plasma assessed as parent compound remaining measured at 4 hrs; format: ADME, cell-free
# Outline: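 Compound at 20 μM final in human plasma (from 10 mM DMSO stock), 37 °C; aliquots at 0, 30, 60, 120, 240 min quenched in internal standard in 1:1 ACN/MeOH, centrifuged, supernatant analysed by UPLC-MRM. Peak-area ratio to internal standard expressed as % parent remaining relative to 0 min; half-life calculated.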
# Acinetobacter baumannii [9] = experiment: Antibacterial activity against Acinetobacter baumannii AB5075 assessed as reduction in bacterial growth incubated for 16 hrs by broth microdilution method; format: functional
# Acinetobacter baumannii [10] = experiment: Potentiation of Clarithromycin antibacterial activity against Acinetobacter baumannii AB5075 assessed as fold reduction in clarithromycin MIC at 7.5 uM incubated for 16 hrs by broth microdilution method; format: functional; outline: as §1
# [11] = Antiproliferative against human HepG2 cells assessed as reduction in cell viability incubated for 24 hrs by XTT assay; format: toxicity, cell-based
# Acinetobacter baumannii [12] = experiment: Potentiation of rifampicin antibacterial activity against Acinetobacter baumannii AB5075 assessed as rifampicin MIC at 10 uM incubated for 16 hrs by broth microdilution method; format: functional
# Acinetobacter baumannii [13] = experiment: Potentiation of Clarithromycin antibacterial activity against Acinetobacter baumannii AB5075 assessed as clarithromycin MIC at 10 uM incubated for 16 hrs by broth microdilution method; format: functional
# Acinetobacter baumannii [14] = experiment: Potentiation of erythromycin antibacterial activity against Acinetobacter baumannii AB5075 assessed as erythromycin MIC at 30 uM incubated for 16 hrs by broth microdilution method; format: functional
# Acinetobacter baumannii [15] = experiment: Potentiation of Clarithromycin antibacterial activity against Acinetobacter baumannii AB5075 assessed as clarithromycin MIC at 1.5 uM incubated for 16 hrs by broth microdilution method; format: functional; outline: as §1
# Acinetobacter baumannii [16] = experiment: Potentiation of Clarithromycin antibacterial activity against Acinetobacter baumannii AB3560 assessed as clarithromycin MIC at 10 uM incubated for 16 hrs by broth microdilution method; format: functional
# Acinetobacter baumannii [17] = experiment: Potentiation of erythromycin antibacterial activity against Acinetobacter baumannii AB5075 assessed as erythromycin MIC at 7.5 uM incubated for 16 hrs by broth microdilution method; format: functional
# Acinetobacter baumannii [18] = experiment: Potentiation of Clarithromycin antibacterial activity against Acinetobacter baumannii AB5075 assessed as fold reduction in clarithromycin MIC at 1.5 uM incubated for 16 hrs by broth microdilution method; format: functional
# Acinetobacter baumannii [19] = experiment: Potentiation of erythromycin antibacterial activity against Acinetobacter baumannii AB5075 assessed as erythromycin MIC at 20 uM incubated for 16 hrs by broth microdilution method; format: functional
# Acinetobacter baumannii [20] = experiment: Potentiation of Clarithromycin antibacterial activity against Acinetobacter baumannii AB5075 assessed as clarithromycin MIC at 2.5 uM incubated for 16 hrs by broth microdilution method; format: functional
# Acinetobacter baumannii [21] = experiment: Potentiation of rifampicin antibacterial activity against Acinetobacter baumannii AB5075 assessed as rifampicin MIC at 30 uM incubated for 16 hrs by broth microdilution method; format: functional
# Acinetobacter baumannii [22] = experiment: Potentiation of Azithromycin antibacterial activity against Acinetobacter baumannii AB5075 assessed as azithromycin MIC at 10 uM incubated for 16 hrs by broth microdilution method; format: functional
# Acinetobacter baumannii [23] = experiment: Potentiation of Clarithromycin antibacterial activity against Acinetobacter baumannii AB5711 assessed as clarithromycin MIC at 10 uM incubated for 16 hrs by broth microdilution method; format: functional
# Acinetobacter baumannii [24] = experiment: Potentiation of Clarithromycin antibacterial activity against Acinetobacter baumannii AB5075 assessed as fold reduction in clarithromycin MIC at 30 uM incubated for 16 hrs by broth microdilution method; format: functional; outline: as §1
# Acinetobacter baumannii [25] = experiment: Potentiation of rifampicin antibacterial activity against Acinetobacter baumannii AB5075 assessed as rifampicin MIC at 5 uM incubated for 16 hrs by broth microdilution method; format: functional
# Outline: (§2)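 A. baumannii AB5075 6 h day cultures in CAMHB subcultured to 5×10^5 CFU/mL; adjuvant added from 10 mM DMSO stock at fixed concentration, then rifampicin (DMSO) twofold serially diluted in adjuvant-containing broth. Antibiotic-alone and adjuvant-alone control lanes.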
# Acinetobacter baumannii [26] = experiment: Potentiation of Clarithromycin antibacterial activity against Acinetobacter baumannii AB5075 assessed as reduction in clarithromycin MIC at 20 uM incubated for 16 hrs by broth microdilution method; format: functional
# Acinetobacter baumannii [27] = experiment: Potentiation of Clarithromycin antibacterial activity against Acinetobacter baumannii AB5674 assessed as clarithromycin MIC at 10 uM incubated for 16 hrs by broth microdilution method; format: functional
# Acinetobacter baumannii [28] = experiment: Potentiation of Azithromycin antibacterial activity against Acinetobacter baumannii AB5075 assessed as azithromycin MIC at 30 uM incubated for 16 hrs by broth microdilution method; format: functional
# Acinetobacter baumannii [29] = experiment: Potentiation of Clarithromycin antibacterial activity against Acinetobacter baumannii AB5075 assessed as fold reduction in clarithromycin MIC at 10 uM incubated for 16 hrs by broth microdilution method; format: functional; outline: as §1
# Acinetobacter baumannii [30] = experiment: Potentiation of Clarithromycin antibacterial activity against Acinetobacter baumannii AB5075 assessed as clarithromycin MIC at 30 uM incubated for 16 hrs by broth microdilution method; format: functional
# Acinetobacter baumannii [31] = experiment: Potentiation of rifampicin antibacterial activity against Acinetobacter baumannii AB5075 assessed as rifampicin MIC at 7.5 uM incubated for 16 hrs by broth microdilution method; format: functional; outline: as §2
# Acinetobacter baumannii [32] = experiment: Potentiation of Clarithromycin antibacterial activity against Acinetobacter baumannii AB4498 assessed as clarithromycin MIC at 10 uM incubated for 16 hrs by broth microdilution method; format: functional
# Acinetobacter baumannii [33] = experiment: Potentiation of erythromycin antibacterial activity against Acinetobacter baumannii AB5075 assessed as erythromycin MIC at 10 uM incubated for 16 hrs by broth microdilution method; format: functional
# Acinetobacter baumannii [34] = experiment: Potentiation of Azithromycin antibacterial activity against Acinetobacter baumannii AB5075 assessed as azithromycin MIC at 20 uM incubated for 16 hrs by broth microdilution method; format: functional
# Acinetobacter baumannii [35] = experiment: Potentiation of Clarithromycin antibacterial activity against Acinetobacter baumannii AB3785 assessed as clarithromycin MIC at 10 uM incubated for 16 hrs by broth microdilution method; format: functional
# Acinetobacter baumannii [36] = experiment: Potentiation of Azithromycin antibacterial activity against Acinetobacter baumannii AB5075 assessed as azithromycin MIC at 7.5 uM incubated for 16 hrs by broth microdilution method; format: functional
# Acinetobacter baumannii [37] = experiment: Potentiation of Clarithromycin antibacterial activity against Acinetobacter baumannii AB967 assessed as clarithromycin MIC at 10 uM incubated for 16 hrs by broth microdilution method; format: functional
# Acinetobacter baumannii [38] = experiment: Potentiation of rifampicin antibacterial activity against Acinetobacter baumannii AB5075 assessed as fold reduction in rifampicin MIC at 10 uM incubated for 16 hrs by broth microdilution method; format: functional
# Acinetobacter baumannii [39] = experiment: Potentiation of rifampicin antibacterial activity against Acinetobacter baumannii AB5075 assessed as rifampicin MIC at 20 uM incubated for 16 hrs by broth microdilution method; format: functional
# Acinetobacter baumannii [40] = experiment: Potentiation of Clarithromycin antibacterial activity against Acinetobacter baumannii AB5075 assessed as clarithromycin MIC at 20 uM incubated for 16 hrs by broth microdilution method; format: functional
# Acinetobacter baumannii [41] = experiment: Antibacterial activity against Acinetobacter baumannii AB967 assessed as reduction in bacterial growth incubated for 16 hrs by broth microdilution method; format: functional
# Outline: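 Six-hour CAMHB day cultures were diluted to 5×10^5 CFU/mL in CAMHB and dosed from DMSO stocks. Two-fold serial dilutions were made in broth, with a medium-only blank. Plates were incubated stationary at 37 °C for 16 h and read at OD600. The MIC was the lowest concentration giving <10% growth versus the positive control.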
# Acinetobacter baumannii [42] = experiment: Antibacterial activity against Acinetobacter baumannii AB4498 assessed as reduction in bacterial growth incubated for 16 hrs by broth microdilution method; format: functional
# Acinetobacter baumannii [43] = experiment: Antibacterial activity against Acinetobacter baumannii AB3785 assessed as reduction in bacterial growth incubated for 16 hrs by broth microdilution method; format: functional
# Pseudomonas aeruginosa = experiment: Antibacterial activity against Pseudomonas aeruginosa PAO1 assessed as inhibition of bacterial growth incubated for 16 hrs by broth microdilution method; format: functional
# Outline: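 Standalone MIC by broth microdilution. 6 h day cultures in cation-adjusted Mueller-Hinton broth (CAMHB) diluted to 5×10^5 CFU/mL. Compound added from 10 mM DMSO stock to 200 μM (highest concentration), then twofold serial dilution. Incubated stationary at 37 °C for 16 h. OD600 read; MIC is lowest concentration with <10% growth versus positive control.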
# Acinetobacter baumannii [44] = experiment: Antibacterial activity against Acinetobacter baumannii AB5711 assessed as reduction in bacterial growth incubated for 16 hrs by broth microdilution method; format: functional
SMILES,MIC (Acinetobacter baumannii [2]) [µg/mL],Stability [3] [%],fold change (FC) (Acinetobacter baumannii [4]),MIC (Acinetobacter baumannii [6]) [µg/mL],selectivity ratio [7],Stability [8] [%],MIC (Acinetobacter baumannii [9]) [µM],fold change (FC) (Acinetobacter baumannii [10]),IC50 at 24 h [11] [µg/mL],MIC (Acinetobacter baumannii [12]) [µg/mL],MIC (Acinetobacter baumannii [13]) [µg/mL],MIC (Acinetobacter baumannii [14]) [µg/mL],MIC (Acinetobacter baumannii [19]) [µg/mL],MIC (Acinetobacter baumannii [21]) [µg/mL],MIC (Acinetobacter baumannii [22]) [µg/mL],fold change (FC) (Acinetobacter baumannii [24]),fold change (FC) (Acinetobacter baumannii [26]),MIC (Acinetobacter baumannii [28]) [µg/mL],MIC (Acinetobacter baumannii [30]) [µg/mL],MIC (Acinetobacter baumannii [33]) [µg/mL],other results
Nc1nc(-c2ccc(NC(=O)Nc3cc(Br)cc(Br)c3)cc2)c[nH]1,0.25,54,8,4,6.3,89,50,128,23.2,–,–,–,–,–,–,–,–,–,–,–,fold change (FC) (Acinetobacter baumannii [1]): 256; MIC (Acinetobacter baumannii [5]): 0.125 µg/mL
Cl.Cl.Nc1nc(-c2cc(F)cc(NC(=O)Nc3cc(F)cc(-c4c[nH]c(N)n4)c3)c2)c[nH]1,0.25,86,64,0.5,> 353,> 95,> 200,128,> 256,0.031,0.125,0.125,0.25,0.003,1,>=512,>=512,0.5,≤ 0.062,0.25,"MIC (Acinetobacter baumannii [15]): 2 µg/mL; MIC (Acinetobacter baumannii [16]): ≤ 0.062 µg/mL; MIC (Acinetobacter baumannii [17]): 1 µg/mL; fold change (FC) (Acinetobacter baumannii [18]): 16; MIC (Acinetobacter baumannii [20]): 1 µg/mL; MIC (Acinetobacter baumannii [23]): 0.125 µg/mL; MIC (Acinetobacter baumannii [25]): 0.25 µg/mL; MIC (Acinetobacter baumannii [26]; Acinetobacter baumannii, AB5075): ≤ 0.062 µg/mL; MIC (Acinetobacter baumannii [27]): ≤ 0.062 µg/mL; fold change (FC) (Acinetobacter baumannii [29]): 256; MIC (Acinetobacter baumannii [31]): 0.06 µg/mL; MIC (Acinetobacter baumannii [32]): ≤ 0.062 µg/mL; MIC (Acinetobacter baumannii [34]): 1 µg/mL; MIC (Acinetobacter baumannii [35]): ≤ 0.062 µg/mL; MIC (Acinetobacter baumannii [36]): 2 µg/mL; MIC (Acinetobacter baumannii [37]): ≤ 0.062 µg/mL; fold change (FC) (Acinetobacter baumannii [38]): 32; MIC (Acinetobacter baumannii [39]): 0.007 µg/mL"
Nc1nc(-c2ccc(NC(=O)Nc3ccc(-c4c[nH]c(N)n4)cc3)cc2)c[nH]1,8,–,–,–,–,–,> 200,–,–,2,4,0.5,2,0.007,8,256,64,0.5,0.125,8,MIC (Acinetobacter baumannii [40]): 0.5 µg/mL; MIC (Acinetobacter baumannii [34]): 1 µg/mL; MIC (Acinetobacter baumannii [39]): 0.125 µg/mL
CC[C@H]1OC(=O)[C@H](C)[C@@H](O[C@H]2C[C@@](C)(OC)[C@@H](O)[C@H](C)O2)[C@H](C)[C@@H](O[C@@H]2O[C@H](C)C[C@H](N(C)C)[C@H]2O)[C@](C)(OC)C[C@@H](C)C(=O)[C@H](C)[C@@H](O)[C@]1(C)O [CLARITHROMYCIN],–,–,–,–,–,–,–,–,–,–,–,–,–,–,–,–,–,–,–,–,MIC (Acinetobacter baumannii [41]): 16 µg/mL; MIC (Acinetobacter baumannii [42]): 64 µg/mL; MIC (Acinetobacter baumannii [43]): 64 µg/mL; MIC (Pseudomonas aeruginosa): > 200 µM; MIC (Acinetobacter baumannii [44]): 64 µg/mL
